ChEMBL document CHEMBL1268957, “Indapamide-like benzenesulfonamides as inhibitors of carbonic anhydrases I, II, VII, and XIII” (Bioorg Med Chem, 2010)

How the values were obtained:
Carbonic anhydrase 7 [1] = target: T1, Carbonic anhydrase 7 (Homo sapiens, UniProt P43166); assay: Binding affinity to human recombinant carbonic anhydrase 7 by thermal shift assay
Carbonic anhydrase 7 [2] = target: T1, Carbonic anhydrase 7; assay: Binding affinity to human recombinant carbonic anhydrase 7 by isothermal titration calorimetry assay
Carbonic anhydrase 2 [3] = target: T2, Carbonic anhydrase 2 (Homo sapiens, UniProt P00918); assay: Binding affinity to human recombinant carbonic anhydrase 2 by thermal shift assay
Carbonic anhydrase 13 [4] = target: T3, Carbonic anhydrase 13 (Homo sapiens, UniProt Q8N1Q1); assay: Binding affinity to human recombinant carbonic anhydrase 13 by isothermal titration calorimetry assay
T3 sequence (Q8N1Q1 whole entry): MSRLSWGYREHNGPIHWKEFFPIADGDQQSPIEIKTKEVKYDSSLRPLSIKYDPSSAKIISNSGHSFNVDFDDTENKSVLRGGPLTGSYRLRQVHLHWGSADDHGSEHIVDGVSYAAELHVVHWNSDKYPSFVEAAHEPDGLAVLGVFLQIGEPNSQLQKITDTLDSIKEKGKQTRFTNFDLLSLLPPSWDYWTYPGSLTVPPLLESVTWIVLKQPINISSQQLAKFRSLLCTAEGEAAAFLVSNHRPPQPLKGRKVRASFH

Carbonic anhydrase 1 [5] = target: T4, Carbonic anhydrase 1 (Homo sapiens, UniProt P00915); assay: Binding affinity to human recombinant carbonic anhydrase 1 by thermal shift assay
T4 sequence (P00915 whole entry): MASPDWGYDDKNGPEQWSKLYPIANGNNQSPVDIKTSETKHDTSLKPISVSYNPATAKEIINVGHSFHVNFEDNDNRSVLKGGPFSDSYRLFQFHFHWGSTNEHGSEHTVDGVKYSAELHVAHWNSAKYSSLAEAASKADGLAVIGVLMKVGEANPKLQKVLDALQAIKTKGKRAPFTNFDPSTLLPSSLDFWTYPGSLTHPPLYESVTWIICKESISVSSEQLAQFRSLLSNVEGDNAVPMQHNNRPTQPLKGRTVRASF

Carbonic anhydrase 13 [6] = target: T3, Carbonic anhydrase 13; assay: Binding affinity to human recombinant carbonic anhydrase 13 by thermal shift assay
Carbonic anhydrase 1 [7] = target: T4, Carbonic anhydrase 1; assay: Binding affinity to human recombinant carbonic anhydrase 1 by isothermal titration calorimetry assay
Procedure, shortened: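 Isothermal titration calorimetry of ligand binding to recombinant hCA at 37 °C in phosphate buffer with 50 mM NaCl, pH 7.0, final DMSO 0.5–2%. Heats of injection integrated against molar ratio to give the dissociation constant.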

Carbonic anhydrase 2 [8] = target: T2, Carbonic anhydrase 2; assay: Binding affinity to human recombinant carbonic anhydrase 2 by isothermal titration calorimetry assay

T1 sequence (P43166 whole entry): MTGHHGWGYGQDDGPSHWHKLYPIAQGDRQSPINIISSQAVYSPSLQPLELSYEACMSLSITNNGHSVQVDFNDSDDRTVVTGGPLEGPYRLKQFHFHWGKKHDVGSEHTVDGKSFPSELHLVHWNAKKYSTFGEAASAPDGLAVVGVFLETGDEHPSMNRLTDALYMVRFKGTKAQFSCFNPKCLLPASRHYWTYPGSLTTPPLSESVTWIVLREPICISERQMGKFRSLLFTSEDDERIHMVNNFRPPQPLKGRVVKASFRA

Structure (SMILES): NS(=O)(=O)c1cc(C(=O)CSc2nc3cc4c(cc3[nH]2)OCCO4)ccc1Cl
- Kd (Carbonic anhydrase 7 [1]): 100 nM
- Kd (Carbonic anhydrase 7 [2]): 1100 nM
- Kd (Carbonic anhydrase 2 [3]): 20 nM
- Kd (Carbonic anhydrase 13 [4]): 300 nM
- Kd (Carbonic anhydrase 1 [5]): 3100 nM
- Kd (Carbonic anhydrase 13 [6]): 100 nM
- Kd (Carbonic anhydrase 1 [7]): 2200 nM

Structure (SMILES): CC(C)Cc1nc2ccccc2n1CC(=O)c1ccc(Cl)c(S(N)(=O)=O)c1
- Kd (Carbonic anhydrase 2 [3]): 400 nM

Structure (SMILES): NS(=O)(=O)c1cc(C(=O)Cn2c(CN3CCOCC3)nc3ccccc32)ccc1Cl
- Kd (Carbonic anhydrase 7 [1]): 10000 nM
- Kd (Carbonic anhydrase 2 [3]): 4200 nM
- Kd (Carbonic anhydrase 1 [5]): 40000 nM
- Kd (Carbonic anhydrase 13 [6]): 12500 nM

Structure (SMILES): NS(=O)(=O)c1cc(C(=O)CSc2nc3ccccc3[nH]2)ccc1Cl
- Kd (Carbonic anhydrase 7 [1]): 30 nM
- Kd (Carbonic anhydrase 7 [2]): 100 nM
- Kd (Carbonic anhydrase 2 [3]): 100 nM
- Kd (Carbonic anhydrase 2 [8]): 100 nM
- Kd (Carbonic anhydrase 13 [4]): 100 nM
- Kd (Carbonic anhydrase 1 [5]): 1000 nM
- Kd (Carbonic anhydrase 13 [6]): 200 nM
- Kd (Carbonic anhydrase 1 [7]): 1300 nM

Structure (SMILES): NS(=O)(=O)c1cc(C(=O)CSc2nc3ccc(Br)cc3[nH]2)ccc1Cl
- Kd (Carbonic anhydrase 7 [1]): 100 nM
- Kd (Carbonic anhydrase 13 [4]): 200 nM
- Kd (Carbonic anhydrase 1 [5]): 1300 nM
- Kd (Carbonic anhydrase 13 [6]): 100 nM
- Kd (Carbonic anhydrase 1 [7]): 1400 nM

Structure (SMILES): NS(=O)(=O)c1cc(C(=O)CSc2nc3c(cnc4ccccc43)[nH]2)ccc1Cl
- Kd (Carbonic anhydrase 7 [1]): 100 nM
- Kd (Carbonic anhydrase 1 [5]): 1300 nM
- Kd (Carbonic anhydrase 13 [6]): 100 nM

Structure (SMILES): NS(=O)(=O)c1cc(C(=O)Cn2cnc3ccccc32)ccc1Cl
- Kd (Carbonic anhydrase 13 [6]): 700 nM

Structure (SMILES): NS(=O)(=O)c1cc(C(=O)Cn2c(CO)nc3ccccc32)ccc1Cl
- Kd (Carbonic anhydrase 13 [6]): 300 nM
